The EternaBench riboswitch data

System: MS2 coat protein
Test: apparent Kd, MS2 coat protein; higher = weaker binding; RNA-MaP array
How it was run: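 Designed RNAs were transcribed in place on an Illumina sequencing chip from sequenced DNA templates. At room temperature and with or without input ligand, they were incubated with fluorescently labeled MS2 coat protein from 1.5 nM to 3 μM, for 0.8–1.5 h at the lowest and 10–20 min at the highest concentrations. Apparent Kd is the median of the binding-curve fits made per cluster, with designs measured on fewer than 10 clusters excluded.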

[1] = designed as: OFF switch for tryptophan, no ligand
[2] = ligand present: tryptophan, designed as: OFF switch for tryptophan
[3] = designed as: OFF switch for flavin mononucleotide, no ligand
[4] = ligand present: flavin mononucleotide, designed as: OFF switch for flavin mononucleotide
[5] = designed as: ON switch for flavin mononucleotide, no ligand
[6] = ligand present: flavin mononucleotide, designed as: ON switch for flavin mononucleotide

Sequence	apparent Kd [3]	apparent Kd [4]	other results
UCGCCAUUGACGGCCGCCACUCAAUGGUCUUCUCUGAACAUAAUUAACAUGAGGAUCACCCAUGUGAGGACCGGGUCGGUUAGAC			apparent Kd [1]: 19.5 nM; apparent Kd [2]: 32.3 nM
UCGCCGCUGGAGACAUGAGGAUCACCCAUGUGGUCUUUCGUAAGAAGGUGCCUAUAGAACUUUUGCAAGGAUAUUACGCCGGAG	217 nM	113 nM	
UCGCUAUUGUCGGCCGCCACUACUGCAGGGAAACAAAUAUAACCACAUGAGGAUCACCCAUGUCUUAGGACCGGGACACCCAUCU			apparent Kd (designed as: ON switch for tryptophan, no ligand): 98.3 nM; apparent Kd (ligand present: tryptophan, designed as: ON switch for tryptophan): 80.7 nM
UCGGCUUCCCAAGGAUAUGAGGUGCUUAUCGACAUGAGGAUCACCCAUGUAAAACUAGCUGCCAUUCAGAAGGUGGACACGCGC			apparent Kd [5]: 17 nM; apparent Kd [6]: 7.78 nM
UCUAUUAACUAAGGAUAUAGAACAGGCCGGAUUUUGUUGCGUCUGACAUGAGGAUCACCCAUGUUCUAGAAGGUAGACUGCUGC	13.3 nM	11.7 nM	
UCUCAGUGAGGAUAUCGAACAGACCUUUGUGUGCUAAUUUUCGAGAAGGCACAUGAGGAUCACCCAUGUGACUC	54.6 nM	49.7 nM	
UGACCACAUGAGGAUCACCCAUGUCAGGAUAUAGGUACACUGGUACAGCCUUUUCGGCCUAGAAGGGACUCUCU	9.09 nM	8.42 nM	
UGAGGUAAGGAGAAGGUCCAACGAUGAAUUUAGGAAGGAUAUCCAACAUGAGGAUCACCCAUGUAAGGGUGCCCGAAGUCAGGA	133 nM	178 nM	
UGAGUCUAAGGAUAUGCUGCCGACAACAUGAGGAUCACCCAUGUCUUUCGUUGUUCGCCGGCAGAAGGUAGCAAUU	561 nM	262 nM	
UGCCUAUACCGAGGAUAUUACGUCAGAUGUGUGUAAGAAGGCGGGUUCCGAUCAACAUGAGGAUCACCCAUGUAUCUUUACGGC			apparent Kd [5]: 24.5 nM; apparent Kd [6]: 8.72 nM
UGGAAUGUGCAAGGAUAUUGGCGGUGUGGAAUAGAAUCACUCGAACAUGAGGAUCACCCAUGUUGCAAGAAGGUGCGGGAACGA	38.2 nM	33.5 nM	
UGGAGAUAGACGGCCGCCACUAACAUGAGGAUCACCCAUGUCGUCACGAAUGGAUGGCCCUAGAAUAGGACCGGGUCCGGAUUCA			apparent Kd [1]: 33.6 nM; apparent Kd [2]: 34.8 nM
UGGCCGUAGAAGAAGGAGGACACCGUUUUGUCACGGACAUGAGGAUCACCCAUGUAGAUAAUUGCCUAGGAUAUUCGCUCAUUU			apparent Kd [5]: 15.9 nM; apparent Kd [6]: 7.52 nM
UGGGAACGAGGAUAUACAUGAGGAUCACCCAUGUUCAAGAUUCGGGUAUAAUGCCUCAGUAGAAGGCGUAAGCA	107 nM	108 nM	
UGGUCAGAUGUAAGGAUAUUCGCUCUAAUUUCUCAGAAGAAGGUACAUGAGGAUCACCCAUGUAAUAAAGAAAA	9.38 nM	19.6 nM	
UGGUGGAAGACAUGAGGAUCACCCAUGUUCGUAGAUGCCGAGCAGGAUAUUAGAUCAUAAACCAGUAAGAAGGGCUGAGUGUCU			apparent Kd [5]: 31.8 nM; apparent Kd [6]: 26.1 nM
UGUCGAUGAUCCAAGGAUAUAUGGAUGCUGACAUGAGGAUCACCCAUGUCCCGAGAAAUCAUUAAAUAGAAGGUGGGCUAUGGCAA			apparent Kd [5]: 45.9 nM; apparent Kd [6]: 21.2 nM
UGUUGGGAAACAGGAUAUGAGCUUAAAGCACAAGGGAUUCGCACAUGAGGAUCACCCAUGUAACGUCAGAAGGGUUUGUUUGUA	51.2 nM	42.2 nM	
UUAAAGGCACCUCAUGGGACUAUAAACCCGCGAGGACCGGUACGGCCGCCACUCGAAUAUCAACAUGAGGAUCACCCAUGUGGUU			apparent Kd [1]: 21.8 nM; apparent Kd [2]: 48.5 nM
UUACCAGCAGGAUAUUCAUCUGUUAACAUGAGGAUCACCCAUGUCUCGUGAUCGAACUAGGAAGAAGGGCUUAUAC	74.4 nM	77.3 nM	
UUACGGCAAGGAUAUACAUGAGGAUCACCCAUGUACUCUUUAUAAAUUAGUCAGCAUGGUAGAAGGUGCCGCUA	9.04 nM	11 nM	
UUAUGUCGGUAGGAUAUUAGACGUGGUUAUACGUAAGAAGGACCAACAUGAGGAUCACCCAUGUGAGAUAGUUC	14.4 nM	24.7 nM	
UUCUGUUCCAAGAAGGUCAAAAUUGAUGCCUCUGAAGGAUAUUGGACAGCCAAGGUCUGUGACAUGAGGAUCACCCAUGUUCAG			apparent Kd [5]: 6.72 nM; apparent Kd [6]: 6.14 nM
UUGCUAACAGUAGGAUAUUCAAAACAGCGUGAGGAAGAAGGACUAGCGACUUCGUGACAUGAGGAUCACCCAUGUGUAAGGCCA			apparent Kd [5]: 12.5 nM; apparent Kd [6]: 9.89 nM
UUGUGACAUGAGGAUCACCCAUGUGAGGAUAUUCUGCUUGUGGAUAGUACGACUUGAUGAAGAAGGCACGUUAU	34.7 nM	33.3 nM	
UUUAACAAGAACGUCCUGAGUGACAAGCUACGAGGACCGGUACGGCCGCCACUCGUACCAAAACAUGAGGAUCACCCAUGUUAAA			apparent Kd [1]: 17.4 nM; apparent Kd [2]: 17.8 nM
